Data taken from ChEMBL document CHEMBL1177643, “Synthesis, DNA-binding ability and anticancer activity of benzothiazole/benzoxazole-pyrrolo[2,1-c][1,4]benzodiazepine conjugates” (Bioorg Med Chem, 2010).

Assays:
Calf thymus DNA = test: Binding affinity to calf thymus duplex-form DNA assessed as melting temperature at 1:5 compound/DNA ratio after 18 hrs; format: nucleic-acid assay; conditions: Bos taurus
CCRF-CEM = test: Growth inhibition of human CCRF-CEM cells after 48 hrs by sulforhodamine B assay; format: functional
How it was run: (§1)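 Dose–response in each cell line over at least five concentrations at 10-fold dilutions, with 48 h continuous exposure and sulforhodamine B read-out.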

HL-60 = test: Growth inhibition of human HL-60(TB) cells after 48 hrs by sulforhodamine B assay; format: functional; conditions: HL-60, 48 h
How it was run: (§2)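 Panel of 60 human cancer cell lines; for each compound, dose–response curves per cell line measured at a minimum of five concentrations at 10-fold dilutions. Cells exposed continuously to drug for 48 h, and growth was read out by sulforhodamine B staining.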

K562 = test: Growth inhibition of human K562 cells after 48 hrs by sulforhodamine B assay; format: functional; conditions: K562, 48 h; how it was run: as §2
MOLT-4 = test: Growth inhibition of human MOLT4 cells after 48 hrs by sulforhodamine B assay; format: functional; conditions: MOLT-4, 48 h; how it was run: as §2
[1] = Growth inhibition of human […] cells after 48 hrs by sulforhodamine B assay; format: functional; how it was run: as §2
SR = test: Growth inhibition of human SR cells after 48 hrs by sulforhodamine B assay; format: functional; how it was run: as §2
A549 = test: Growth inhibition of human A549 cells after 48 hrs by sulforhodamine B assay; format: functional; conditions: A549, 48 h; how it was run: as §1
EKVX = test: Growth inhibition of human EKVX cells after 48 hrs by sulforhodamine B assay; format: functional; how it was run: as §1
HOP-62 = test: Growth inhibition of human HOP62 cells after 48 hrs by sulforhodamine B assay; format: functional; conditions: HOP-62, 48 h; how it was run: as §2
HOP-92 = test: Growth inhibition of human HOP92 cells after 48 hrs by sulforhodamine B assay; format: functional; conditions: HOP-92, 48 h; how it was run: as §2
NCI-H226 = test: Growth inhibition of human NCI-H226 cells after 48 hrs by sulforhodamine B assay; format: functional; conditions: NCI-H226, 48 h; how it was run: as §2
NCI-H23 = test: Growth inhibition of human NCI-H23 cells after 48 hrs by sulforhodamine B assay; format: functional; conditions: NCI-H23, 48 h; how it was run: as §2
NCI-H322M = test: Growth inhibition of human NCI-H322M cells after 48 hrs by sulforhodamine B assay; format: functional; how it was run: as §2
NCI-H460 = test: Growth inhibition of human NCI-H460 cells after 48 hrs by sulforhodamine B assay; format: functional; conditions: NCI-H460, 48 h; how it was run: as §2
NCI-H522 = test: Growth inhibition of human NCI-H522 cells after 48 hrs by sulforhodamine B assay; format: functional; conditions: NCI-H522, 48 h; how it was run: as §2
COLO 205 = test: Growth inhibition of human COLO205 cells after 48 hrs by sulforhodamine B assay; format: functional; conditions: COLO 205, 48 h; how it was run: as §1
HCC 2998 = test: Growth inhibition of human HCC2998 cells after 48 hrs by sulforhodamine B assay; format: functional; conditions: HCC 2998, 48 h; how it was run: as §2
HCT-116 = test: Growth inhibition of human HCT116 cells after 48 hrs by sulforhodamine B assay; format: functional; conditions: HCT-116, 48 h; how it was run: as §2
HCT-15 = test: Growth inhibition of human HCT15 cells after 48 hrs by sulforhodamine B assay; format: functional; conditions: HCT-15, 48 h; how it was run: as §2
HT-29 = test: Growth inhibition of human HT-29 cells after 48 hrs by sulforhodamine B assay; format: functional; conditions: HT-29, 48 h; how it was run: as §2
KM12 = test: Growth inhibition of human KM12 cells after 48 hrs by sulforhodamine B assay; format: functional; conditions: KM12, 48 h; how it was run: as §2
SW-620 = test: Growth inhibition of human SW620 cells after 48 hrs by sulforhodamine B assay; format: functional; conditions: SW-620, 48 h; how it was run: as §2
SF-268 = test: Growth inhibition of human SF268 cells after 48 hrs by sulforhodamine B assay; format: functional; conditions: SF-268, 48 h; how it was run: as §2
SF-295 = test: Growth inhibition of human SF295 cells after 48 hrs by sulforhodamine B assay; format: functional; conditions: SF-295, 48 h; how it was run: as §2
SF-539 = test: Growth inhibition of human SF539 cells after 48 hrs by sulforhodamine B assay; format: functional; conditions: SF-539, 48 h; how it was run: as §2
SNB-19 = test: Growth inhibition of human SNB19 cells after 48 hrs by sulforhodamine B assay; format: functional; conditions: SNB-19, 48 h; how it was run: as §2
SNB-75 = test: Growth inhibition of human SNB75 cells after 48 hrs by sulforhodamine B assay; format: functional; conditions: SNB-75, 48 h; how it was run: as §2
U-251 = test: Growth inhibition of human U251 cells after 48 hrs by sulforhodamine B assay; format: functional; conditions: U-251, 48 h; how it was run: as §2
LOX IMVI = test: Growth inhibition of human LOXIMVI cells after 48 hrs by sulforhodamine B assay; format: functional; how it was run: as §2
Malme-3M = test: Growth inhibition of human MALME-3M cells after 48 hrs by sulforhodamine B assay; format: functional; how it was run: as §2
M14 = test: Growth inhibition of human M14 cells after 48 hrs by sulforhodamine B assay; format: functional; conditions: M14, 48 h; how it was run: as §2
SK-MEL-2 = test: Growth inhibition of human SK-MEL-2 cells after 48 hrs by sulforhodamine B assay; format: functional; conditions: SK-MEL-2, 48 h; how it was run: as §2
SK-MEL-28 = test: Growth inhibition of human SK-MEL-28 cells after 48 hrs by sulforhodamine B assay; format: functional; conditions: SK-MEL-28, 48 h; how it was run: as §2
SK-MEL-5 = test: Growth inhibition of human SK-MEL-5 cells after 48 hrs by sulforhodamine B assay; format: functional; conditions: SK-MEL-5, 48 h; how it was run: as §2
UACC-257 = test: Growth inhibition of human UACC257 cells after 48 hrs by sulforhodamine B assay; format: functional; conditions: UACC-257, 48 h; how it was run: as §2
UACC-62 = test: Growth inhibition of human UACC62 cells after 48 hrs by sulforhodamine B assay; format: functional; conditions: UACC-62, 48 h; how it was run: as §2
IGROV-1 = test: Growth inhibition of human IGROV1 cells after 48 hrs by sulforhodamine B assay; format: functional; conditions: IGROV-1, 48 h; how it was run: as §2
OVCAR-3 = test: Growth inhibition of human OVCAR-3 cells after 48 hrs by sulforhodamine B assay; format: functional; conditions: OVCAR-3, 48 h; how it was run: as §2
OVCAR-4 = test: Growth inhibition of human OVCAR4 cells after 48 hrs by sulforhodamine B assay; format: functional; conditions: OVCAR-4, 48 h; how it was run: as §2
OVCAR-5 = test: Growth inhibition of human OVCAR5 cells after 48 hrs by sulforhodamine B assay; format: functional; conditions: OVCAR-5, 48 h; how it was run: as §2
OVCAR-8 = test: Growth inhibition of human OVCAR8 cells after 48 hrs by sulforhodamine B assay; format: functional; conditions: OVCAR-8, 48 h; how it was run: as §2
SK-OV-3 = test: Growth inhibition of human SKOV3 cells after 48 hrs by sulforhodamine B assay; format: functional; conditions: SK-OV-3, 48 h; how it was run: as §2
786-0 = test: Growth inhibition of human 786-0 cells after 48 hrs by sulforhodamine B assay; format: functional; conditions: 786-0, 48 h; how it was run: as §1
A498 = test: Growth inhibition of human A498 cells after 48 hrs by sulforhodamine B assay; format: functional; conditions: A498, 48 h; how it was run: as §1
ACHN = test: Growth inhibition of human ACHN cells after 48 hrs by sulforhodamine B assay; format: functional; how it was run: as §1
CAKI-1 = test: Growth inhibition of human Caki1 cells after 48 hrs by sulforhodamine B assay; format: functional; conditions: CAKI-1, 48 h; how it was run: as §1
RXF 393 = test: Growth inhibition of human RXF393 cells after 48 hrs by sulforhodamine B assay; format: functional; conditions: RXF 393, 48 h; how it was run: as §2
SN12C = test: Growth inhibition of human SN12C cells after 48 hrs by sulforhodamine B assay; format: functional; how it was run: as §2
TK-10 = test: Growth inhibition of human TK10 cells after 48 hrs by sulforhodamine B assay; format: functional; conditions: TK-10, 48 h; how it was run: as §2
UO-31 = test: Growth inhibition of human UO31 cells after 48 hrs by sulforhodamine B assay; format: functional; conditions: UO-31, 48 h; how it was run: as §2
PC-3 = test: Growth inhibition of human PC3 cells after 48 hrs by sulforhodamine B assay; format: functional; conditions: PC-3, 48 h; how it was run: as §2
DU-145 = test: Growth inhibition of human DU145 cells after 48 hrs by sulforhodamine B assay; format: functional; conditions: DU-145, 48 h; how it was run: as §1
MCF7 = test: Growth inhibition of human MCF7 cells after 48 hrs by sulforhodamine B assay; format: functional; conditions: MCF7, 48 h; how it was run: as §2
NCI/ADR-RES = test: Growth inhibition of human NCI/ADR-RES cells after 48 hrs by sulforhodamine B assay; format: functional; how it was run: as §2
MDA-MB-231 = test: Growth inhibition of human MDA-MB-231 cells after 48 hrs by sulforhodamine B assay; format: functional; conditions: MDA-MB-231, 48 h; how it was run: as §2
Hs-578T = test: Growth inhibition of human Hs 578T cells after 48 hrs by sulforhodamine B assay; format: functional; how it was run: as §2
MDA-MB-435 = test: Growth inhibition of human MDA-MB-435 cells after 48 hrs by sulforhodamine B assay; format: functional; conditions: MDA-MB-435, 48 h; how it was run: as §2
BT-549 = test: Growth inhibition of human BT549 cells after 48 hrs by sulforhodamine B assay; format: functional; conditions: BT-549, 48 h; how it was run: as §1
T47D = test: Growth inhibition of human T47D cells after 48 hrs by sulforhodamine B assay; format: functional; how it was run: as §2

COc1cc2c(cc1OCCCCCOc1ccc(-c3nc4ccccc4s3)cc1)N=C[C@@H]1CCCN1C2=O
ΔTm (Calf thymus DNA): 4.3 °C | GI50 (CCRF-CEM): 269 nM | GI50 (HL-60): 562 nM | GI50 (K562): 363 nM | GI50 (MOLT-4): 282 nM | GI50 [1]: 398 nM | GI50 (SR): 19.1 nM | GI50 (A549): 2570 nM | GI50 (EKVX): 1550 nM | GI50 (HOP-62): 407 nM | GI50 (HOP-92): 269 nM | GI50 (NCI-H226): 1510 nM | GI50 (NCI-H23): 891 nM | GI50 (NCI-H322M): 1950 nM | GI50 (NCI-H460): 347 nM | GI50 (NCI-H522): 550 nM | GI50 (COLO 205): 389 nM | GI50 (HCC 2998): 631 nM | GI50 (HCT-116): 347 nM | GI50 (HCT-15): 933 nM | GI50 (HT-29): 457 nM | GI50 (KM12): 1550 nM | GI50 (SW-620): 1020 nM | GI50 (SF-268): 3240 nM | GI50 (SF-295): 776 nM | GI50 (SF-539): 479 nM | GI50 (SNB-19): 2950 nM | GI50 (SNB-75): 1200 nM | GI50 (U-251): 457 nM | GI50 (LOX IMVI): 240 nM | GI50 (Malme-3M): 1230 nM | GI50 (M14): 324 nM | GI50 (SK-MEL-2): 1550 nM | GI50 (SK-MEL-28): 3890 nM | GI50 (SK-MEL-5): 339 nM | GI50 (UACC-257): 2240 nM | GI50 (UACC-62): 1170 nM | GI50 (IGROV-1): 2690 nM | GI50 (OVCAR-3): 741 nM | GI50 (OVCAR-4): 2140 nM | GI50 (OVCAR-5): 661 nM | GI50 (OVCAR-8): 813 nM | GI50 (SK-OV-3): 2570 nM | GI50 (786-0): 263 nM | GI50 (A498): 2240 nM | GI50 (ACHN): 1100 nM | GI50 (CAKI-1): 513 nM | GI50 (RXF 393): 200 nM | GI50 (SN12C): 813 nM | GI50 (TK-10): 3470 nM | GI50 (UO-31): 724 nM | GI50 (PC-3): 234 nM | GI50 (DU-145): 355 nM | GI50 (MCF7): 331 nM | GI50 (NCI/ADR-RES): 1120 nM | GI50 (MDA-MB-231): 263 nM | GI50 (Hs-578T): 1320 nM | GI50 (MDA-MB-435): 1380 nM | GI50 (BT-549): 229 nM | GI50 (T47D): 234 nM

COc1cc2c(cc1OCCCCCOc1ccc(-c3nc4ccccc4o3)cc1)N=C[C@@H]1CCCN1C2=O
ΔTm (Calf thymus DNA): 4.3 °C
